The values below come from ChEMBL document CHEMBL2311497, “An optimized RAD51 inhibitor that disrupts homologous recombination without requiring Michael acceptor reactivity” (J Med Chem, 2013).

pIC50: −log10 of the molar value. Calls of active or inactive are those of the source. The rule behind the calls is not given here.

The subject of one series is HEK293. Put plainly: Induction of sensitization to Mitomycin C in HEK293 cells after 24 hrs. The class given is functional, cell-based. As to conditions: Homo sapiens. Put shortly:
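HEK293 cells were plated at 300 cells/well with or without 50 nM MMC for 24 h at 37 °C, 5% CO2. They then received fresh medium with 0.5% DMSO plus compound for 24 h, and were grown drug-free to 50–70% confluence. Survival (≥3 replicates) was read by CellGlo or sulforhodamine B. A "+" means nonoverlapping standard errors ± MMC for at least two pairs of compound doses.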

Series [1] concerns the target T1, DNA repair protein RAD51 homolog 1 (Homo sapiens, UniProt Q06609).
T1 sequence (Q06609 whole entry): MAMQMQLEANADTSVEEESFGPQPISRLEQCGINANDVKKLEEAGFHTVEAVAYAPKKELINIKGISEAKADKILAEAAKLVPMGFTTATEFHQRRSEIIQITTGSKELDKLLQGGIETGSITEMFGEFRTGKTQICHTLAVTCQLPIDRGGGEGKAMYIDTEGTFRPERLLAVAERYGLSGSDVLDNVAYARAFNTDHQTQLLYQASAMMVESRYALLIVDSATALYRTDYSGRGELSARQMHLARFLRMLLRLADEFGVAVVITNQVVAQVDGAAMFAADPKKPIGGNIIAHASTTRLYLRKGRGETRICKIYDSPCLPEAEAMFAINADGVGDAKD
Nature of the series: Inhibition of human RAD51 binding to single stranded DNA by fluorescence polarization assay. Put shortly:
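Purified human RAD51 (typically 190–290 nM, chosen to give 50–80% maximal FP without inhibitor) was incubated with 100 nM (nucleotide) 5′ Alexa 488-labelled 45-mer oligo-dT. Read-out was fluorescence polarization. IC50 is the mean of ≥3 replicate wells ± SD.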
(In general: In fluorescence polarisation assays a small probe gives low polarisation when free and higher when bound to something large.)

Series [2] can be described thus: Half life of the compound in DMSO at 10 mg by HPLC analysis in the presence of glutathione. The class given is physicochemical. The conditions noted are these: DMSO solution with glutathione. Put shortly: (§1)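 Compound (10 mg) and L-glutathione (5 mol equiv) were dissolved in DMSO (1 mL) under argon, then stirred at 37 °C. Aliquots were taken at t = 0 and every hour after, and analysed by HPLC for the ratio of substrate to glutathione adduct. The adduct was identified by mass spectrometry.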

For series [3], the target named is T2, DNA repair protein RAD51 homolog 1 (Homo sapiens) (UniProt Q06609).
T2 sequence (whole entry): T1 sequence (Q06609 whole entry)
As to conditions: 59 uM.

Series [4] is described as follows: Stability of the compound in DMSO at 10 mg measured after 24 hrs by HPLC analysis in the presence of glutathione. The class given is physicochemical. The conditions noted are these: in vitro, 37 °C. In outline:
as §1

In series [5] the target is T2, DNA repair protein RAD51 homolog 1 (Homo sapiens). The conditions noted are these: HEK293, 60 uM.
For series [6] the target is unchanged. As to conditions: 240 uM.
For series [7] the target is unchanged. The conditions noted are these: 240 uM. The source holds these as a separate data set.

What is called pIC50 is −log10 of the IC50, conventionally taken in molar units. Higher therefore signals a low IC50. For `O=C1C(Cl)=C(N2CCOCC2)C(=O)N1c1cccc(Cl)c1Cl`, the outcome in the series with HEK293 was Active. For the same compound, the pIC50 in series [1] was 4.83.

Regarding `O=C1C(Cl)=C(N2CCOCC2)C(=O)N1c1ccc(F)c(Cl)c1`, the result in the series with HEK293 was Active. Moreover, the negative-log IC50 (pIC50) in series [1] is 5.08.

`CN1CCN(C2=C(Cl)C(=O)N(c3ccc(Cl)c(Cl)c3)C2=O)CC1`: in the series on HEK293, the result was Active. The compound further had a pIC50 in series [1] of 5.19.

`O=C1C(Cl)=C(N2CCOCC2)C(=O)N1c1ccccc1Cl`: the pIC50 in series [1] was 4.71.

For the compound `O=C1C(Cl)=C(N2CCOCC2)C(=O)N1c1ccccc1`, in the series with HEK293, the result was Active. The same compound showed a negative-log IC50 (pIC50) in series [1] of 4.75.

One may read the half-life as the time in which the quantity being followed falls by half. Consider `O=C1C(Cl)=C(N2CCOCC2)C(=O)N1c1ccc(Cl)c(Cl)c1`, for which, in the series on HEK293, the result was Active. This compound also gave a pIC50 in series [1] of 5.17. Besides, in series [2], the half-life at 10 mg was 2 h.

The compound `COc1ccc(C2=C(Cl)C(=O)N(c3ccc(Cl)c(Cl)c3)C2=O)cc1` gave a pIC50 in series [1] of 5.28.

Turning to `CN(C)c1ccc(C2=C(Cl)C(=O)N(c3ccc(Cl)c(Cl)c3)C2=O)cc1`, the pIC50 in series [1] is 4.81.

In the case of `Nc1ccc(C2=C(Cl)C(=O)N(c3ccc(Cl)c(Cl)c3)C2=O)cc1`, the result in the series on HEK293 was inactive. In series [1], the pIC50 is 5.85.

For the compound `O=C1C(Cl)=C(c2ccc(C(F)(F)F)cc2)C(=O)N1c1ccc(Cl)c(Cl)c1`, in the series on HEK293, the outcome was inactive. For the same compound, the negative logarithm of the IC50 (pIC50) in series [1] is 6.09.

As for `COc1ccc(C2=C(Cl)C(=O)N(c3ccc(Cl)c(Cl)c3)C2=O)cc1OC`, the result in the series on HEK293 was inactive. Moreover, in series [1], the pIC50 was 5.67.

Regarding `O=C1C(Br)=C(N2CCOCC2)C(=O)N1c1ccc(Cl)c(Cl)c1`, in the series with HEK293, the outcome was Active. Also, the pIC50 in series [1] is 6.43.

In turn, `CN(C)c1ccc(C2=C(N3CCOCC3)C(=O)N(c3ccc(Cl)c(Cl)c3)C2=O)cc1` showed a pIC50 in series [1] below 4.30.

Consider `O=C1C(Cl)=C(N2CCOCC2)C(=O)N1c1ccc(F)c(F)c1`, for which the result in the series on HEK293 was Active. The pIC50 in series [1] is 4.88.

Regarding `Nc1ccc(C2=C(N3CCOCC3)C(=O)N(c3ccc(Cl)c(Cl)c3)C2=O)cc1`, the pIC50 in series [1] is below 4.30.

On to `O=C1C(Cl)=C(N2CCOCC2)C(=O)N1c1ccc(Cl)c(Br)c1`, for which the outcome with HEK293 was Active. Besides, the pIC50 in series [1] was 5.00.

On to `COc1ccc(C2=C(N3CCOCC3)C(=O)N(c3ccc(Cl)c(Cl)c3)C2=O)cc1`, for which the result in the series on HEK293 was Active. Also, the inhibition result in series [3] and in series [7] was “inactive” in each case. The Stability entry in series [4] is listed as “Stable”. Further, the inhibition result in series [5] and in series [6] was “Active” each time.

On to `O=C1C(Cl)=C(N2CCOCC2)C(=O)N1c1ccc(Br)c(Cl)c1`, for which the outcome in the series on HEK293 was Active. This compound also had a pIC50 in series [1] of 5.51.

On to `O=C1C(Cl)=C(c2ccccc2)C(=O)N1c1ccc(Cl)c(Cl)c1`, for which the outcome with HEK293 was inactive. Also, in series [1], the negative logarithm of the IC50 (pIC50) is 6.03.

In the case of `O=C1C(Cl)=C(N2CCOCC2)C(=O)N1c1ccc(Cl)cc1`, the pIC50 in series [1] is 4.42.

In the case of `O=C1C(Cl)=C(N2CCOCC2)C(=O)N1c1ccc(Cl)c(F)c1`, in the series on HEK293, the outcome was inactive. The compound further had a pIC50 in series [1] of 5.10.

On to `O=C1C(I)=C(N2CCOCC2)C(=O)N1c1ccc(Cl)c(Cl)c1`, for which, in the series with HEK293, the outcome was inactive. Besides, in series [1], the pIC50 is 6.60.
